Assay results as given in publication PMC9322450 (Angewandte Chemie (International ed. in English), 2022).

Experiments:
[1] = test system: S. aureus; test: murine open-wound model of S. aureus infection; assay type: in vivo, mouse; conditions: even at relatively high concentrations (e.g. 10 μM)
[2] = assay type: in vitro ADME, mouse
How it was run: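 Mouse epidermis punches (C57BL/6-type, ≈6 mm diameter, 1 mm thick) incubated with test compound at 4.85 μM in PBS for 24 h. Supernatant sampled over time, diluted 100-fold, added to a group-I S. aureus agr YFP reporter strain making native AIP. Fluorescence normalized to vehicle (100%) and media (0%) controls, n=3 independent experiments; remaining active compound estimated from an earlier dose-response curve.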

## AIP-III D4A
[1]
  benefit on wound healing: only a limited benefit on wound healing
[2]; after 24 h with mouse tissue in PBS, start 4.85 μM
  loss of active compound: ~ 95%
[2]; control without tissue, 24 hr
  loss of inhibitory activity in the absence of mouse tissue: no loss of inhibitory activity
[2]; tissue sample heat treated at 80 °C for 15 min before addition of compound
  loss of activity with heat-treated tissue: loss of activity could be prevented
